Experimental data published in ChEMBL document CHEMBL1126694, “Antitumor agents. 141. Synthesis and biological evaluation of novel thiocolchicine analogs: N-acyl-, N-aroyl-, and N-(substituted benzyl)deacetylthiocolchicines as potent cytotoxic and antimitotic compounds” (J Med Chem, 1993).

Legend:
Format in all cases: functional
SNB-19 = assay: In vitro cytotoxicity against SNB-19 cell line.; conditions: Homo sapiens
Method in brief: (§1)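 Tested by the NCI in its tumor cell panel. GI50 (M) is reported as the concentration that caused 50% inhibition of tumor cell growth.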

OVCAR = assay: In vitro cytotoxicity against OVCAR cell line.; conditions: Homo sapiens; method in brief: as §1
[1] = In vitro cytotoxicity against RXF cell line.; conditions: Homo sapiens; method in brief: as §1
SR = assay: In vitro cytotoxicity against SR cell line.; conditions: Homo sapiens; method in brief: as §1
A549 = assay: In vitro cytotoxicity against A549/ATCC cell line.; conditions: Homo sapiens; method in brief: as §1
DMS-114 = assay: In vitro cytotoxicity against DMS114 cell line.; conditions: Homo sapiens; method in brief: as §1
Tubulin = assay: In vitro inhibition of tubulin polymerization.
SK-MEL-5 = assay: In vitro cytotoxicity against SK-MEL-5 cell line.; conditions: Homo sapiens; method in brief: as §1
HCT-15 = assay: In vitro cytotoxicity against HCT-15 cell line.; conditions: Homo sapiens; method in brief: as §1

Row | Structure (SMILES) | GI50 (SNB-19) [nM] | GI50 (OVCAR) [nM] | GI50 [1] [nM] | GI50 (SR) [nM] | GI50 (A549) [nM] | GI50 (DMS-114) [nM] | IC50 (Tubulin) [nM] | GI50 (SK-MEL-5) [nM] | GI50 (HCT-15) [nM]
1 | COc1cc2c(c(OC)c1OC)-c1ccc(SC)c(=O)cc1[C@@H](NCc1ccc([N+](=O)[O-])cc1)CC2 | < 10 | < 10 | < 10 | < 10 | < 10 | < 10 | 2800 | < 10 | < 10
2 | COc1cc(CN[C@H]2CCc3cc(OC)c(OC)c(OC)c3-c3ccc(SC)c(=O)cc32)cc(OC)c1 | 67.6 |  | < 10 | < 10 | 37.1 | 16.6 | 3400 |  | < 10
3 | COc1cc2c(c(OC)c1OC)-c1ccc(SC)c(=O)cc1[C@@H](NC(=O)c1ccc(F)cc1)CC2 | 28.8 | 18.2 |  | 16.6 | 49 | 26.9 |  | 30.2 | 42.7
4 | COc1cc2c(c(OC)c1OC)-c1ccc(OC)c(=O)cc1[C@@H](NC(C)=O)CC2 [COLCHICINE] |  | < 63.1 |  |  | < 63.1 |  |  | < 63.1 | < 63.1
5 | COc1cc2c(c(OC)c1OC)-c1ccc(SC)c(=O)cc1[C@@H](NC(=O)c1ccc([N+](=O)[O-])cc1)CC2 | < 10 | < 10 | < 10 | < 10 | < 10 | < 10 |  | < 10 | < 10
6 | CCOC(=O)c1c(OC)cc(C(=O)N[C@H]2CCc3cc(OC)c(OC)c(OC)c3-c3ccc(SC)c(=O)cc32)cc1OC | 324 | 32.4 | 234 |  | 427 | 26.3 |  | 45.7 | 447
7 | COc1cc2c(c(OC)c1OC)-c1ccc(SC)c(=O)cc1[C@@H](NC(=O)c1ccc(Cl)cc1)CC2 | < 10 | < 10 | < 10 | < 10 | < 10 | < 10 |  | < 10 | < 10
8 | COc1cc2c(c(OC)c1OC)-c1ccc(SC)c(=O)cc1[C@@H](NCc1cccc(C#N)c1)CC2 | < 7.59 | < 7.59 | < 7.59 | < 7.59 | < 7.59 | < 7.59 | 2500 | < 7.59 | < 7.59
9 | COc1cc2c(c(OC)c1OC)-c1ccc(SC)c(=O)cc1[C@@H](NCc1ccc(F)cc1)CC2 | < 7.59 | < 7.59 | < 7.59 | < 7.59 | < 7.59 |  | 2300 | < 7.59 | < 7.59
10 | COc1cc2c(c(OC)c1OC)-c1ccc(SC)c(=O)cc1[C@@H](NC(=O)c1ccc(OC(C)=O)cc1)CC2 | 21.4 | 15.1 | 27.5 | 7.76 | < 100 | 14.4 |  | 19.5 | < 100
11 | COc1cc2c(c(OC)c1OC)-c1ccc(SC)c(=O)cc1[C@@H](NCc1cccc([N+](=O)[O-])c1)CC2 | < 10 | < 10 | < 10 | > 100000 | < 10 | < 10 | 2800 | < 10 | < 10
12 | COc1cc2c(c(OC)c1OC)-c1ccc(SC)c(=O)cc1[C@@H](NC(=O)c1ccc(C#N)cc1)CC2 | < 10 | < 10 |  | < 10 | < 10 | < 10 |  | < 10 | < 10
13 | COc1cc2c(c(OC)c1OC)-c1ccc(SC)c(=O)cc1[C@@H](NC(=O)c1cccc([N+](=O)[O-])c1)CC2 | 26.9 | 19.1 | 16.6 | 8.51 | 33.1 | 16.6 | 3400 | 18.2 | 26.9
14 | CCCCCC(=O)N[C@H]1CCc2cc(OC)c(OC)c(OC)c2-c2ccc(SC)c(=O)cc21 | < 10 | < 10 | < 10 | < 10 | < 10 | < 10 |  | < 10 | < 10
15 | COc1cc2c(c(OC)c1OC)-c1ccc(SC)c(=O)cc1[C@@H](NCc1ccc(C#N)cc1)CC2 | < 10 | < 10 | < 10 | < 10 | < 10 | < 10 | 2300 | < 10 | < 10
16 | COc1ccc(CN[C@H]2CCc3cc(OC)c(OC)c(OC)c3-c3ccc(SC)c(=O)cc32)c(OC)c1OC |  | < 10 |  | < 10 |  | < 10 | 2500 | < 10 | < 10
17 | COc1cc2c(c(OC)c1OC)-c1ccc(SC)c(=O)cc1[C@@H](NCc1ccccc1[N+](=O)[O-])CC2 | < 10 | < 10 | < 10 |  | < 10 | < 10 | 3200 | < 10 | < 10
18 | COc1cc(C(=O)N[C@H]2CCc3cc(OC)c(OC)c(OC)c3-c3ccc(SC)c(=O)cc32)cc(OC)c1OC |  | < 10 | 33.9 | < 10 | 17 | < 10 |  | < 10 | 
